This note sets out measurements from ChEMBL document CHEMBL1909516, “Synthesis of 9-substituted 2,3,4,9-tetrahydro-1H-carbazole derivatives and evaluation of their anti-prion activity in TSE-infected cells” (Eur J Med Chem, 2011).

Calls of active or inactive are those of the source. No cut-off for these calls is given here.

The subject of series [1] is GT1-7. Kind of series: Antiprion activity in human transmissible spongiform encephalopathies agent Fukuoka-1 prion infected mouse GT1-7 cells assessed as inhibition of proteinase K-resistant PrPres accumulation at […] after 3 days by Western blotting analysis. Type of series: cell-based. The essentials: (§1)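 GT1-7 mouse neuronal cells persistently infected with Fukuoka-1 agent, grown in DMEM with 10% FBS and penicillin G at 37 °C, 5% CO2. Seeded 3 × 10⁵ cells/well; 15 h later given compound diluted from 10 mM DMSO stock (control 0.1% DMSO). Lysate adjusted to 1 mg/mL protein, proteinase K 30 min 37 °C, pelleted, SDS-PAGE, anti-PrP M-20 Western blot. IC50 = 50% PrPres inhibition.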
(In general: In western blotting, separated proteins are transferred to a membrane and probed.)

Series [2] is described as follows: Cytotoxicity against human transmissible spongiform encephalopathies agent Fukuoka-1 prion infected mouse GT1-7 cells at 10 uM after 3 days. Type of series: cell-based. The conditions noted are these: gt1-7, 72 h.
The test system of series [3] is GT1-7. Kind of series: Antiprion activity in human transmissible spongiform encephalopathies agent Fukuoka-1 prion infected in mouse GT1-7 cells assessed as inhibition of proteinase K-resistant PrPres accumulation at 5 uM after 3 days by Western blot analysis relative to control. It is filed as cell-based. The essentials:
as §1

In series [4] the test system is GT1-7. The series can be described thus: Antiprion activity in human transmissible spongiform encephalopathies agent Fukuoka-1 prion infected mouse GT1-7 cells assessed as inhibition of PrPC expression at 5 uM after 3 days absence of proteinase K digestion. It is filed as cell-based. In short, it runs like this:
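GT1-7 cells persistently infected with Fukuoka-1 agent, seeded 3 × 10⁵ cells/well. Compound from 10 mM DMSO stock added 15 h after seeding (vehicle 0.1% DMSO). Lysates adjusted to 1 mg/mL total protein (BCA). Run without proteinase K digestion, so PrPC is read by Western blot with M-20 anti-PrP antibody.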

The nature of series [5]: Antiprion activity in human transmissible spongiform encephalopathies agent Fukuoka-1 prion infected mouse GT1-7 cells assessed as inhibition of proteinase K-resistant PrPres accumulation after 3 days by Western blot analysis. The conditions noted are these: GT1-7, 72 h. It is filed as cell-based. In short, it runs like this: as §1
The species named for series [6] is Mus musculus. Kind of series: Antiprion activity in scrapie infected mouse ScN2a-3-Ch cells assessed as inhibition of proteinase K-resistant PrPres accumulation at 5 uM after 3 days by Western blot analysis relative to control. In short, it runs like this: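 Scrapie-infected ScN2a-3-Ch cells seeded at about 1 × 10⁵ cells/well and handled as in the GT1-7 assay. Compound diluted from 10 mM DMSO stock, with 0.1% DMSO control. Lysate protein adjusted to 1 mg/mL, then proteinase K digestion 30 min at 37 °C. Pellet analysed by Western blot for PrPres, expressed relative to control.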

Series [7] relates to GT1-7. The series can be described thus: Ratio of compound IC50 over GJP14 IC50 for human transmissible spongiform encephalopathies agent Fukuoka-1 prion infected in mouse GT1-7 cells. Type of series: cell-based.

As for `OC(CN1CCCCC1)Cn1c2c(c3ccccc31)CCCC2` (centres undefined), in series [1], the inhibition result was “Active”.
Turning to `OC(CNCc1ccc(Cl)cc1)Cn1c2c(c3ccccc31)CCCC2` (centres undefined), the Activity entry in series [2] is “Toxic”. The inhibition in series [3] came to 18%.
Regarding `OC(CNCc1ccccc1F)Cn1c2c(c3ccccc31)CCCC2` (centres undefined), the inhibition entry in series [1] was “Active”.
For `O[C@@H](CNCc1ccccc1F)Cn1c2c(c3ccccc31)CCCC2`, in series [4], the inhibition result is “inactive”. In addition, the IC50 in series [5] was 1.11 µM. In addition, the inhibition entry in series [6] is “Active”. The Ratio IC50 in series [7] amounted to 8.
Consider `OC(CNCc1ccc(F)cc1)Cn1c2c(c3ccccc31)CCCC2` (centres undefined), for which the inhibition entry in series [1] was “Active”.
As to `OC(CNCc1ccccc1Br)Cn1c2c(c3ccccc31)CCCC2` (centres undefined), the inhibition result in series [1] is “Active”.
On to `CC(C)(NCC(O)Cn1c2c(c3ccccc31)CCCC2)c1ccccc1` (centres undefined), for which the Activity entry in series [2] is “Toxic”. Further, the inhibition in series [3] amounted to 34%.
For `OC(CNCc1cc(F)ccc1F)Cn1c2c(c3ccccc31)CCCC2` (centres undefined), in series [1], the inhibition entry is “Active”.
On the same count and under the same terms, next, `OC(CN1CCCCC1)Cn1c2ccccc2c2ccccc21` (centres undefined): “Active”; `OC(CNCc1ccc(F)cc1F)Cn1c2c(c3ccccc31)CCCC2` (centres undefined): “Active”.
Regarding `OC(CNCc1ccccc1)Cn1c2c(c3ccccc31)CCCC2` (centres undefined), in series [1], the inhibition result is “Active”. The inhibition in series [3] was determined as 28%.
Turning to `OC(CNCc1ccc(C(F)(F)F)cc1)Cn1c2c(c3ccccc31)CCCC2` (centres undefined), the inhibition result in series [1] was “Active”.
On the same count and under the same terms, the entry for `OC(CN1CCOCC1)Cn1c2c(c3ccccc31)CCCC2` (centres undefined) is “Active”.
On to `OC(CNCc1cccc(Br)c1)Cn1c2c(c3ccccc31)CCCC2` (centres undefined), for which the inhibition entry in series [1] is “Active”.
The same measure, in the same setting: next, `OC(CNCc1ccccn1)Cn1c2c(c3ccccc31)CCCC2` (centres undefined): “Active”; `OC(CNCc1cccc(F)c1)Cn1c2c(c3ccccc31)CCCC2` (centres undefined): “Active”; `OC(CNCc1cccc2ccccc12)Cn1c2c(c3ccccc31)CCCC2` (centres undefined): “Active”.
As for `O[C@H](CNCc1ccccc1F)Cn1c2c(c3ccccc31)CCCC2`, the IC50 in series [5] worked out at 2.23 µM.
Consider `O=C(CN1CCCC1)Nc1ccc(Cc2ccc(NC(=O)CN3CCCC3)cc2)cc1`, for which the IC50 in series [5] was found to be 1.4 µM. Further, the inhibition in series [3] was determined as 34%.
`Cc1ccccc1CNCC(O)Cn1c2c(c3ccccc31)CCCC2` (centres undefined): in series [1], the inhibition result is “Active”.
`OC(CNCc1ccc(Br)cc1)Cn1c2c(c3ccccc31)CCCC2` (centres undefined): the Activity entry in series [2] was “Toxic”. In series [3], the inhibition is 25%.
On to `c1ccc2c3c([nH]c2c1)CCCC3`, for which the inhibition result in series [1] is “inactive”.
Take `Cc1ccc2c(c1)c1c(n2CC(O)CN2CCCCC2)C(=O)CCC1` (centres undefined): in series [5], the IC50 worked out at 8.54 µM.
For `OC(CN1CCCCC1)Cn1ccc2ccccc21` (centres undefined), the inhibition entry in series [1] was “inactive”.
The same measure, in the same setting: the entry for `OC(CNCc1cccnc1)Cn1c2c(c3ccccc31)CCCC2` (centres undefined) is “Active”; for `OC(CNCc1ccccc1C(F)(F)F)Cn1c2c(c3ccccc31)CCCC2` (centres undefined) it is “Active”; for `OC(CNCc1ccncc1)Cn1c2c(c3ccccc31)CCCC2` (centres undefined) it is “Active”.
Regarding `Cc1ccc(CNCC(O)Cn2c3c(c4ccccc42)CCCC3)cc1` (centres undefined), in series [2], the Activity result is given as “Toxic”. In addition, in series [3], the inhibition came out at 32%.
With `OC(CNCc1c(Cl)cccc1Cl)Cn1c2c(c3ccccc31)CCCC2` (centres undefined), in series [1], the inhibition entry was “Active”.
Turning to `OC(CNCc1cccc(Cl)c1)Cn1c2c(c3ccccc31)CCCC2` (centres undefined), the inhibition entry in series [1] is “Active”.
On the same count and under the same terms, next, `OC(CN1CCCCC1)Cn1cccc1` (centres undefined): “inactive”; `OC(CNCc1c(F)cccc1F)Cn1c2c(c3ccccc31)CCCC2` (centres undefined): “Active”; `OC(CNC1CCCC1)Cn1c2c(c3ccccc31)CCCC2` (centres undefined): “Active”.
The same measure, in the same setting: next, `Cc1cccc(CNCC(O)Cn2c3c(c4ccccc42)CCCC3)c1` (centres undefined): “Active”; `OC(CN1CCCCC1)Cn1ccc2c1CCCC2` (centres undefined): “inactive”.
`COc1ccc(CNCC(O)Cn2c3c(c4ccccc42)CCCC3)cc1` (centres undefined): the Activity entry in series [2] was “Toxic”. In addition, the inhibition in series [3] worked out at 23%.
In the case of `OC(CNc1ccccc1)Cn1c2c(c3ccccc31)CCCC2` (centres undefined), the inhibition entry in series [1] was “inactive”.
Take `OC(CNCc1cccc(C(F)(F)F)c1)Cn1c2c(c3ccccc31)CCCC2` (centres undefined): in series [2], the Activity entry is given as “Toxic”. Also, in series [3], the inhibition turned out to be 40%.
Consider `CCCCNCC(O)Cn1c2c(c3ccccc31)CCCC2` (centres undefined), for which the inhibition entry in series [1] is “Active”.
As for `COc1ccccc1CNCC(O)Cn1c2c(c3ccccc31)CCCC2` (centres undefined), the inhibition entry in series [1] was “Active”.
On to `OC(CNCc1ccccc1Cl)Cn1c2c(c3ccccc31)CCCC2` (centres undefined), for which, in series [1], the inhibition result is “Active”.
As to `COc1cccc(CNCC(O)Cn2c3c(c4ccccc42)CCCC3)c1` (centres undefined), the Activity entry in series [2] was “Toxic”. For the same compound, the inhibition in series [3] was 21%.

Usually inhibition stands for the drop in the measured response relative to a control, in per cent. For orientation: IC50 means the midpoint of a concentration-inhibition curve.
